This is an account of results in ChEMBL document CHEMBL1944636, “Inhibition of hepatitis C virus NS5B polymerase by S-trityl-L-cysteine derivatives” (Eur J Med Chem, 2012).

The test system of series [1] is Hepatitis C virus. Kind of series: Inhibition of HCV genotype 1b recombinant N-His-tagged NS5B Cdelta21 polymerase expressed in Escherichia coli DH5alpha using [alpha-32P]UTP after 60 mins by liquid scintillation counting. Further details: species or system Hepatitis C virus subtype 1b. Particulars: DH5-alpha, 1 h. In a few lines:
(§1)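 NS5BCΔ21 (genotype 1b, N-His, from E. coli DH5α, Ni-NTA purified), 100 ng, elongates polyrA/U₁₂ with 20 μM UTP/[α-³²P]UTP and 1 mM MnCl₂ at pH 7.0, 60 min at 30 °C. Counted on filters by scintillation. IC50 from nonlinear fits of 8–12 concentrations in duplicate, two independent experiments.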

Series [2] concerns Hepatitis C virus. Kind of series: Inhibition of HCV genotype 1b recombinant N-His-tagged NS5B Cdelta21 polymerase expressed in Escherichia coli DH5alpha using [alpha-32P]UTP at 100 uM after 60 mins by liquid scintillation counting. More on the design: species or system Hepatitis C virus subtype 1b. Particulars: for inhibition at 100 µM: DH5-alpha, 1 h. In outline: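 Primer-dependent elongation with 100 ng NS5BCΔ21 in 20 mM Tris-HCl pH 7.0, 100 mM NaCl, 100 mM Na-glutamate, 1 mM MnCl₂, 0.25 μM polyrA/U₁₂, 20 μM UTP plus [α-³²P]UTP. Compound at 100 μM, 60 min at 30 °C. TCA/pyrophosphate stop, GF-B filter capture, scintillation counting. Percent of DMSO control, at least two independent measurements in duplicate.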

Series [3] can be described thus: Cytotoxicity against human HuH7 cells assessed as cell viability at 100 uM after 42 hrs by MTS assay. The format is cell-based, Huh-7. The settings on record: read-out: Activity. In a few lines:
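Viability of Huh7/Rep-Feo1b replicon cells was measured by colorimetric MTS read-out after 42 h with 100 μM compound. Cells were seeded at 1 × 10⁴/well, DMSO was 1.0% final, and culture was at 37 °C, 5% CO2. Values relative to DMSO controls, three independent experiments in duplicate.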

The test system of series [4] is Hepatitis C virus. Kind of series: Inhibition of HCV genotype 1b NS5B polymerase expressed in BHK cells at 100 uM after 42 hrs by luciferase reporter gene assay. More on the design: species or system Hepatitis C virus subtype 1b. In a few lines: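 Intracellular NS5B RdRp activity was read in BHK-NS5B-FRLuc reporter cells, 1 × 10⁴/well, treated 42 h with 100 μM compound or 1% DMSO at 37 °C, 5% CO2. Dual-Glo luciferase read-out; inhibition is percent reduction of Renilla-to-firefly luminescence ratio against DMSO controls. Three independent experiments in duplicate.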

Series [5] in a line: Cytotoxicity against hamster BHK cells assessed as cell viability at 100 uM after 42 hrs by luciferase reporter gene assay. In kind it is cell-based, Mesocricetus auratus. The settings on record: read-out: Activity. In outline:
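BHK-NS5B-FRLuc reporter cells (DMEM, 10% FBS, 1 mg/mL G418, 10 μg/mL blasticidin) were plated at 1 × 10⁴/well with 100 μM compound or 1% DMSO for 42 h. Viability was taken as firefly luciferase level versus DMSO controls using Dual-Glo read-out. Three independent experiments in duplicate.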

Series [6] deals with Hepatitis C virus. Kind of series: Antiviral activity against HCV genotype 1b infected in human HuH7/Rep-Feo1b cells assessed as inhibition of viral replication at 100 uM after 42 hrs by luciferase reporter gene assay. The format is functional, Hepacivirus hominis. The settings on record: Huh-7, 42 h. In outline:
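Huh7/Rep-Feo1b replicon cells (DMEM, 10% FCS, 0.5 mg/mL G418, 37 °C, 5% CO2) seeded at 1 × 10⁴/well and exposed to 100 μM compound or DMSO for 42 h, 1.0% DMSO final. Replication was read as firefly luciferase signal relative to DMSO controls. Mean of three independent experiments in duplicate.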

Series [7] is described as follows: Inhibition of HCV NS5B polymerase. Further details: species or system Hepacivirus hominis. In outline:
as §1

Active and inactive are the calls of the source. No cut-off for these calls is given here.

With `CCCCc1ccc(C(SC[C@H](N)C(=O)O)(c2ccccc2)c2ccccc2)cc1`, in the series with Hepatitis C virus [1], the half-maximal inhibitory concentration (IC50) was 39.7 µM. For the same compound, the inhibition at 100 µM in the series with Hepatitis C virus [2] was determined as 60%.
With `N[C@@H](CSC(c1ccccc1)(c1ccccc1)c1ccc(C(F)(F)F)cc1)C(=O)O`, in the series on Hepatitis C virus [2], the inhibition at 100 µM came to 43.5%.
On to `CCc1ccc(C(SC[C@H](N)C(=O)O)(c2ccccc2)c2ccccc2)cc1`, for which the inhibition at 100 µM with Hepatitis C virus [2] was found to be 36.8%.
Turning to `CSc1ccc(C(SC[C@H](N)C(=O)O)(c2ccccc2)c2ccccc2)cc1`, the inhibition at 100 µM in the series with Hepatitis C virus [2] is 44.3%.
On the same count and under the same terms, then `N[C@@H](CSC(c1ccccc1)(c1ccccc1)c1ccccc1)C(=O)O` [S-TRITYL-L-CYSTEINE], with 12.6%.
The same measure, in the same setting: to `CCC(CC)C(SC[C@H](N)C(=O)O)(c1ccccc1)c1ccccc1` belongs 33.1%; to `CCCc1ccc(C(SC[C@H](N)C(=O)O)(c2ccccc2)c2ccccc2)cc1`, 36.9%; to `CSc1ccc(C(SCCN)(c2ccccc2)c2ccccc2)cc1`, 24%.
Consider `CCCc1ccc(C(SCCN)(c2ccccc2)c2ccccc2)cc1`, for which the inhibition at 100 µM in the series with Hepatitis C virus [2] amounted to 27.4%.
On the same count and under the same terms, then `CCCCCc1ccc(C(SC[C@H](N)C(=O)O)(c2ccccc2)c2ccccc2)cc1`, with 28.3%; and `N[C@@H](CSC(c1ccccc1)(c1ccccc1)c1ccc(Br)cc1)C(=O)O`, with 20.2%.
Same read-out and setting: then `CC(C)C(SC[C@H](N)C(=O)O)(c1ccccc1)c1ccccc1`, with 22.5%; and `N[C@@H](CSC(c1ccccc1)(c1ccccc1)c1ccc(Cl)cc1)C(=O)O`, with 28.3%.
Same read-out and setting: then `N[C@@H](CSC(c1ccccc1)(c1ccccc1)c1ccc(C2CCCCC2)cc1)C(=O)O`, with 20.5%.
Consider `N[C@@H](CSC(c1ccccc1)(c1ccccc1)c1ccc(-c2ccccc2)cc1)C(=O)O`, for which, in the series on Hepatitis C virus [2], the inhibition at 100 µM came to 22.4%.
In the case of `NCCSC(c1ccccc1)(c1ccccc1)c1ccc(I)cc1`, the inhibition at 100 µM with Hepatitis C virus [2] is 36.7%.
Same read-out and setting: to `N[C@@H](CSC(c1ccccc1)(c1ccccc1)c1ccc2ccccc2c1)C(=O)O` belongs 14.7%.
On the same count and under the same terms, then `CCC(C)C(SC[C@H](N)C(=O)O)(c1ccccc1)c1ccccc1` (stereo partly drawn), with 34%.
In the case of `CCCOc1ccc(C(SC[C@H](N)C(=O)O)(c2ccccc2)c2ccccc2)cc1`, in the series on Hepatitis C virus [2], the inhibition at 100 µM came to 14%.
On to `CCCOc1ccc(C(SC(C)(C)[C@H](N)C(=O)O)(c2ccccc2)c2ccccc2)cc1`, for which, in the series with Hepatitis C virus [2] (Hepatitis C virus subtype 1b), the inhibition entry was “inactive”.
Turning to `NCCSC(c1ccccc1)(c1ccccc1)c1ccc2ccccc2c1`, the inhibition at 100 µM in the series with Hepatitis C virus [2] came to 33.3%.
In the case of `Cc1ccc(C(SCCN)(c2ccccc2)c2ccccc2)cc1`, in the series on Hepatitis C virus [2], the inhibition at 100 µM came out at 31.7%.
The same measure, in the same setting: to `Cc1ccc(C(SC[C@H](N)C(=O)O)(c2ccccc2)c2ccccc2)cc1` belongs 23.1%; to `CN(C)[C@@H](CSC(c1ccccc1)(c1ccccc1)c1ccccc1)C(=O)O`, 17.2%.
For the compound `CCCCc1ccc(C(SC(C)(C)[C@H](N)C(=O)O)(c2ccccc2)c2ccccc2)cc1`, the inhibition at 100 µM in the series with Hepatitis C virus [2] was determined as 22%.
Still for that read-out and setting: to `CCCCCCc1ccc(C(SC[C@H](N)C(=O)O)(c2ccccc2)c2ccccc2)cc1` belongs 16.1%.
Still for that read-out and setting: to `CC(C)(C)c1ccc(C(SC[C@H](N)C(=O)O)(c2ccccc2)c2ccccc2)cc1` belongs 22.6%; to `CC(C)c1ccc(C(SC[C@H](N)C(=O)O)(c2ccccc2)c2ccccc2)cc1`, 31.2%.
Same read-out and setting: then `CCCC(SC[C@H](N)C(=O)O)(c1ccccc1)c1ccccc1`, with 19.1%; and `CCc1ccc(C(SCCN)(c2ccccc2)c2ccccc2)cc1`, with 28.7%; and `NCCSC(c1ccccc1)(c1ccccc1)c1ccc(-c2ccccc2)cc1`, with 36%.
Regarding `N[C@@H](CSC(c1ccccc1)(c1ccccc1)c1cccs1)C(=O)O`, the inhibition at 100 µM with Hepatitis C virus [2] was 23.4%.
Consider `N[C@H](CSC(c1ccccc1)(c1ccccc1)c1ccccc1)C(=O)O`, for which the inhibition at 100 µM in the series on Hepatitis C virus [2] was found to be 17%.
Same read-out and setting: then `N[C@@H](CSC(c1ccccc1)(c1ccccc1)c1ccc(C(=O)O)cc1)C(=O)O`, with 30.9%.
Consider `CC(C)(SC(c1ccccc1)(c1ccccc1)c1ccccc1)[C@@H](N)C(=O)O`, for which, in the series with Hepatitis C virus [1], the IC50 was found to be 22.3 µM. Further, the viability at 42 h, 100 µM in series [3] was found to be 72.6%; in series [5] it was 100%. The figures for the inhibition at 100 µM in the series with Hepatitis C virus [2], with Hepatitis C virus [4] and in the series on Hepatitis C virus [6] were 82.8%, 85.4% and 89.5%, respectively.
As to `N[C@@H](CSC1(c2ccc(Cl)cc2)c2ccccc2-c2ccccc21)C(=O)O`, the pIC50 in series [7] is 4.33.
On to `CC(C)(SC(c1ccccc1)(c1ccccc1)c1ccccc1)[C@H](N)C(=O)O`, for which the IC50 with Hepatitis C virus [1] is 24.6 µM. The values for the viability at 42 h, 100 µM in series [3] and in series [5] were 74.1% and 100%, respectively. For the same compound, the results for the inhibition at 100 µM in the series with Hepatitis C virus [2], with Hepatitis C virus [4] and with Hepatitis C virus [6] were 76.7%, 84.3% and 91.2%, respectively.
